Measured values from ChEMBL document CHEMBL1125255, “Romazarit: a potential disease-modifying antirheumatic drug” (J Med Chem, 1991).
Values joined by “and” are separate entries in the source; they are usually repeats but may differ in a detail not shown here. Identical values can stand only once. Active and inactive are the calls of the source. No cut-off for these calls is given here.

What was measured:
Rattus norvegicus [1] = assay: Compound was evaluated in developing adjuvant arthritis model rats for its effect on paw edema.; assay type: functional; design: concentration or dose not given beside the values
How it was run: (§1)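 Female Allen and Hanbury hooded rats, five per group. Right hind paw injected sc on day 0 with heat-killed M. tuberculosis in paraffin oil (5 mg/mL). Compounds given orally as sodium salts in water. Paw volumes of both hind paws measured days 1–4, 1 h after dosing. Percent inhibition taken from area under the curve of the between-paw volume difference.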

[2] = Partition coefficient (logP); assay type: physicochemical; conditions: octanol/water
How it was run: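 Compound dissolved in disodium hydrogen phosphate/citric acid buffer pH 7.4 and partitioned against equal volume octan-1-ol. Buffer-phase UV absorbance read before and after partitioning near λmax. P′ from the octanol:buffer absorbance ratio.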

Rattus norvegicus [3] = assay: Radiographic change was judged in the area of the talus joint, using an arbitrary scoring system upon termination of the test (14 days dosing of 50 mg/kg) in a model of type II collagen arthritis in the rat.; assay type: functional; conditions: 336 h
How it was run: (§2)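 Type II collagen arthritis rats, eight per group, oral sodium salts daily from grouping (day 1). Hind limbs X-rayed post mortem. Tibia/talus and tarsus damage scored 0–3 per foot by two observers and averaged; left and right summed (max 6). Compared with arthritic controls by Mann–Whitney U test.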

Rattus norvegicus [4] = species: Rattus norvegicus; assay: Percent decrease in serum haptoglobin evaluated in a developing adjuvant arthritis model rats.
Rattus norvegicus [5] = assay: Radiographic change was judged in the area of the tarsus region, using an arbitrary scoring system upon termination of the test (14 days dosing of 50 mg/kg) in a model of type II collagen arthritis in the rat.; assay type: functional; conditions: 336 h; how it was run: as §2
Rattus norvegicus [6] = assay: Hepatic effect assessed by increase in liver weight after 14 days of dosing at 50 mg/kg orally.; assay type: functional
How it was run: (§3)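 Type II collagen arthritis rats, eight per group, daily oral dosing as sodium salts in water for 14 days. Liver weight recorded at termination and expressed as percentage change versus normal animals.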

Rattus norvegicus [7] = assay: Hepatic effect assessed by increase in catalase levels after 14 days of dosing at 50 mg/kg orally.; assay type: functional
How it was run: (§4)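 Type II collagen arthritis rats, eight per group, given oral sodium salts daily for 14 days. At termination liver homogenized in ice-cold 0.25 M sucrose and spun 2000 rpm 10 min. Catalase followed by decline in A240 from H2O2 breakdown, expressed as first-order rate constant K. Result given as % change versus normals.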

Rattus norvegicus [8] = species: Rattus norvegicus; assay: Percent decrease in serum haptoglobin evaluated in a developing adjuvant arthritis model rats; No significant effect
Rattus norvegicus [9] = assay: Compound was evaluated in developing adjuvant arthritis model rats for its effect on paw edema; No significant effect; assay type: functional, organism-based; how it was run: as §1
Rattus norvegicus [10] = assay: Radiographic change was judged in the area of the talus joint, using an arbitrary scoring system upon termination of the test (14 days dosing of 100 mg/kg) in a model of type II collagen arthritis in the rat.; assay type: functional; conditions: 336 h; how it was run: as §2
Rattus norvegicus [11] = assay: Hepatic effect assessed by increase in liver weight after 14 days of dosing at 100 mg/kg orally.; assay type: functional; how it was run: as §3
Rattus norvegicus [12] = assay: Hepatic effect assessed by increase in catalase levels after 14 days of dosing at 100 mg/kg orally.; assay type: functional; how it was run: as §4
Rattus norvegicus [13] = assay: Radiographic change was judged in the area of the tarsus region, using an arbitrary scoring system upon termination of the test (14 days dosing of 100 mg/kg) in a model of type II collagen arthritis in the rat.; assay type: functional; conditions: 336 h; how it was run: as §2
Rattus norvegicus [14] = assay: Radiographic change was judged in the area of the talus joint, using an arbitrary scoring system upon termination of the test (0.5 mg/kg 1-5 days dosing,0.25 mg/kg 6-15 days dosing)in a model of type II collagen arthritis in the rat.; assay type: functional; how it was run: as §2
Rattus norvegicus [15] = assay: Radiographic change was judged in the area of the tarsus region, using an arbitrary scoring system upon termination of the test (14 days dosing of 1 mg/kg) in a model of type II collagen arthritis in the rat.; assay type: functional; conditions: 336 h; how it was run: as §2
Mononuclear cell line = assay: Inhibition of human PGE-2 production.; assay type: functional, cell-based
How it was run: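 Human blood mononuclear cells from healthy volunteers stimulated with 2.5 μg/mL phytohaemagglutinin and incubated 24 h with compound (sodium salt). PGE2 measured by RIA.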

[16] = Inhibition of prostaglandin synthetase in sheep seminal vesicle; design: species or system Ovis aries
How it was run: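 Sheep seminal vesicle enzyme (2.5 mg/mL) preincubated 5 min at 30 °C with or without compound (sodium salt, aqueous) plus glutathione 1 mM and adrenaline 625 μM. Integrated prostaglandin/thromboxane peak area compared with the no-drug control.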

Rattus norvegicus [17] = assay: Radiographic change was judged in the area of the talus joint, using an arbitrary scoring system upon termination of the test (14 days dosing of 1 mg/kg) in a model of type II collagen arthritis in the rat.; assay type: functional; conditions: 336 h; how it was run: as §2

SMILES | Inhibition (Rattus norvegicus [1]) | logP [2] | Decrease (Rattus norvegicus [4]) | Decrease (Rattus norvegicus [8]) | inhibition (Rattus norvegicus [9]) | inhibition in vivo at 100 mg/kg (Rattus norvegicus [10]) | Change (Rattus norvegicus [11]) | Change (Rattus norvegicus [12]) | inhibition in vivo at 100 mg/kg (Rattus norvegicus [13]) | also measured
CC(C)(OCc1ccn(-c2ccc(Cl)cc2)n1)C(=O)O | 46% | 0 | 30% |  |  |  |  |  |  | inhibition in vivo at 50 mg/kg (Rattus norvegicus [3]): 48%; inhibition in vivo at 50 mg/kg (Rattus norvegicus [5]): 32%; Change (Rattus norvegicus [6]): 13%; Change (Rattus norvegicus [7]): 90%
CC(C)(OCc1scnc1-c1ccc(Cl)cc1)C(=O)O |  | 0.23 |  | inactive | inactive |  |  |  |  | 
CC(C)(OCc1cc(-c2ccc(Cl)cc2)[nH]n1)C(=O)O |  | 0.36 |  | inactive | inactive |  |  |  |  | 
Cc1oc(-c2ccc(Cl)cc2)nc1COC(C)(C)C(=O)O | 67% | 0.52 |  | inactive |  | 65% | 2% | 60% | 54% | 
CC(C)(OCc1ccc(-c2ccc(Cl)cc2)nn1)C(=O)O |  | -0.15 |  | inactive | inactive |  |  |  |  | 
CC(C)(OCc1nc(-c2ccc(Cl)cc2)co1)C(=O)O | 69% | 0.15 | 9% |  |  | 63% | 19% | 68% | 39% | 
CC(C)(OCc1cnn(-c2ccc(Cl)cc2)c1)C(=O)O | 76% | 0.04 | 37% |  |  |  |  |  |  | inhibition in vivo at 50 mg/kg (Rattus norvegicus [3]): 15%; inhibition in vivo at 50 mg/kg (Rattus norvegicus [5]): 18%; Change (Rattus norvegicus [6]): 70%; Change (Rattus norvegicus [7]): 180%
CC(C)(OCc1csc(-c2ccc(Cl)cc2)n1)C(=O)O | 81% | 0.66 | 16% |  |  |  |  |  |  | 
CC(C)(OCc1coc(-c2ccc(Cl)cc2)n1)C(=O)O | 84% | 0.23 | 40% |  |  | 59% | 19% | 52% | 44% | 
CC(C)(OCc1cccc(-c2ccc(Cl)cc2)n1)C(=O)O |  | 0.69 |  | inactive | inactive |  |  |  |  | 
Cn1cc(-c2ccc(Cl)cc2)nc1COC(C)(C)C(=O)O |  | 0.08 |  | inactive | inactive |  |  |  |  | 
CC(C)(OCc1ncc(-c2ccc(Cl)cc2)o1)C(=O)O | 40% | 0.15 | 17% |  |  | 36% | 3% | -10% | 24% | 
C[C@@H]1C[C@H]2[C@@H]3CCC4=CC(=O)C=C[C@]4(C)[C@@]3(F)[C@@H](O)C[C@]2(C)[C@@]1(O)C(=O)CO [DEXAMETHASONE] |  |  |  |  |  |  |  |  |  | Inhibition (Rattus norvegicus [14]): 95% and 98%
CC(C)(OCc1cc(-c2ccc(Cl)cc2)on1)C(=O)O | 64% | 0.46 | 34% |  |  | 24% | 41% | 140% | 42% | 
CC(C)(OCc1cnc(-c2ccc(Cl)cc2)o1)C(=O)O | 33% | 0.11 |  | inactive |  | 42% | 16% | 11% | 41% | 
CC(C)(OCc1ncsc1-c1ccc(Cl)cc1)C(=O)O |  | 0.23 |  | inactive | inactive |  |  |  |  | 
CC(C)(OCc1cc2cc(Cl)ccc2o1)C(=O)O | 39% | -0.57 |  | inactive |  |  |  |  |  | 
COc1ccc2c(c1)c(CC(=O)O)c(C)n2C(=O)c1ccc(Cl)cc1 [INDOMETHACIN] | 84% |  |  | inactive |  |  |  |  |  | inhibition in vivo at 1 mg/kg (Rattus norvegicus [15]): 45%; IC50 (Mononuclear cell line): 0.3 µM; IC50 [16]: 1.2 µM; inhibition in vivo at 1 mg/kg (Rattus norvegicus [17]): 48%
CC(C)(OCc1cc(-c2ccc(Cl)cc2)no1)C(=O)O | 72% | 0.36 | 37% |  |  | 60% | 47% | 73% | 47% | 
CC(C)(OCc1coc2ccc(Cl)cc12)C(=O)O |  | -0.54 |  | inactive | inactive |  |  |  |  | 
